The nature of data set [1]: Selectivity ratio of CC50 for MDCK cells to EC50 for pandemic Influenza A virus A/TW/2235/09 (H1N1) SO4. In kind it is toxicity. The conditions noted are these: dog, read-out: Ratio CC50/EC50. The method in brief:
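MDCK cells (2 × 10^4/well, E10, 16–24 h) infected at nine-fold TCID50 with compound for 72 h, 37 °C, 5% CO2. Cells were fixed in 4% paraformaldehyde and stained with crystal violet; EC50 is from Reed–Muench. For CC50, cells had compound alone for 72 h, then MTT 3 h, DMSO, A570, Reed–Muench. SI = CC50/EC50; three independent experiments.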

For data set [2], the system named is Influenza A virus. Description: Antiviral activity against Influenza A virus (A/WSN/33) infected in MDCK cells assessed as inhibition of virus-induced cytopathic effects at 10 uM after 36 hrs by microscopic analysis. The data set is classed as functional, organism-based. The conditions noted are these: A/WSN/1933(H1N1). The procedure, abridged: (§1)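 MDCK cells (2 × 10^5/well) grown 16–24 h, infected with A/WSN/33 at MOI 0.5 for 1 h, rinsed twice with DPBS, then kept in serum-free E0 with 10 μM compound at 37 °C. Cell morphology checked by light microscopy at 12 and 36 h pi. Drug-only and virus-only arms included; three repetitions.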
(Protection from cytopathic effect is a common read-out in antiviral testing.)

A further data set has as its system enterovirus D68. Briefly: Antiviral activity against Enterovirus D68 TW/2795/2014 clade B3 infected in human RD cells after 72 hrs by crystal violet-staining based assay. The data set is classed as functional, organism-based. The conditions noted are these: Enterovirus D, TW/2795/2014 clade B3, RD. The procedure, abridged: (§2)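 Cells seeded at 2 × 10^4/well in E10 (DMEM, 10% FBS), 16–24 h at 37 °C/5% CO2, washed with DPBS, then infected at nine-fold TCID50 with or without serial compound concentrations. Influenza is run in MDCK and enterovirus/rhinovirus in RD. Incubated 72 h, fixed in 4% paraformaldehyde, stained with 0.1% crystal violet, and read for cell density. EC50 = 50% CPE inhibition by Reed–Muench; mean ± S.D. of at least three runs.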

Data set [3] concerns MDCK. Briefly: Inhibition of CRM1 in MDCK cells infected with Influenza A virus (A/WSN/33) assessed as reduction in CRM1-mediated viral protein nuclear export by measuring reduction in NP protein distribution to cytoplasm at 10 uM measured after 9 hrs post infection by IF-staining based microscopy. In kind it is cell-based. The conditions noted are these: Canis lupus familiaris. The procedure, abridged:
(§3)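 MDCK cells grown on coverslips (2 × 10^5/well, 16 h), infected at MOI 0.1 for 1 h, washed, then kept in E0 with test compound (1 or 10 μM) or LMB 10 nM; DMSO 0.05% as mock. Fixed at 9 h pi in 4% paraformaldehyde and immunostained for M1, NP, NS2 or PA (1:50), with Hoechst nuclear stain. Viewed by confocal microscopy at 63×. NP nuclear/cytoplasmic intensity ratio quantified; three independent experiments.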

The subject of data set [4] is Influenza A virus. Briefly: Inhibition of viral protein synthesis in Influenza A virus (A/WSN/33) infected in MDCK cells assessed as effect on NS2 protein level at 10 uM measured up to 9 hrs post infection by Western blot analysis. In kind it is functional, organism-based. The note with it: A/WSN/1933(H1N1). The procedure, abridged:
(§4)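 MDCK cells (5 × 10^5/well) infected with A/WSN/33 at MOI 0.1, washed twice, then held in E0 with or without 10 μM compound. Lysed in Triton X-100/deoxycholate buffer, equal protein separated by SDS-PAGE, and immunoblotted for viral proteins with GAPDH as loading control. Time-course harvests up to 9 h pi.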

Data set [5] is described as follows: Cytotoxicity against human RD cells assessed as cell death after 72 hrs by MTT assay. In kind it is cell-based. The method in brief:
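MDCK or RD cells at 2 × 10^4/well in E10, overnight at 37 °C/5% CO2, DPBS wash, then exposed to graded compound concentrations for 72 h. MTT added for 3 h, formazan dissolved in DMSO, absorbance read at 570 nm. CC50 (50% cell death) by Reed–Muench.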
On the technique in general: Tetrazolium assays rely on reduction of a dye to a coloured formazan, in cell work by metabolically active cells.

The subject of data set [6] is Influenza A virus. Description: Antiviral activity against Influenza A virus A/TW/3446/02 (H3N2) infected in MDCK cells after 72 hrs by crystal violet-staining based assay. The data set is classed as functional, organism-based. The procedure, abridged:
as §2

Data set [7] concerns Influenza A virus. Briefly: Inhibition of viral protein sub-cellular distribution in Influenza A virus (A/WSN/33) infected in MDCK cells assessed as reduction in NS2 protein distribution to cytoplasm at 10 uM measured after 9 hrs post infection by IF-staining based microscopy. In kind it is functional, organism-based. The conditions noted are these: A/WSN/1933(H1N1). The procedure, abridged: as §3

The test system of data set [8] is Influenza A virus. Description: Antiviral activity against Influenza A virus (A/WSN/33) infected in MDCK cells at 10 uM added at 6 hrs to 9 hrs post infection and measured after 9 hrs by plaque assay. The data set is classed as functional, organism-based. The note with it: A/WSN/1933(H1N1). The method in brief:
(§5)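 MDCK monolayers exposed to compound (1 or 10 μM) over windows of −3, −1, 0, 3 or 6 to 9 h pi. A/WSN/33 adsorbed at MOI 0.1 from −1 to 0 h, then removed with a PBS wash. Supernatant taken at 9 h pi and titred by plaque assay, normalised to virus-only (100%). Average of three independent experiments.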

Data set [9] relates to Influenza A virus. Briefly: Inhibition of viral RNA synthesis in Influenza A virus (A/WSN/33) infected in MDCK cells at 10 uM measured up to 9 hrs post infection by RT-qPCR analysis. The data set is classed as functional, organism-based. The note with it: A/WSN/1933(H1N1). The method in brief: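 MDCK monolayers (5 × 10^5/well) infected with A/WSN/33, then given 10 μM compound during or after infection. Total RNA extracted with TRIzol at 0, 3, 6 and 9 h pi. Viral RNA quantified by RT-qPCR with M1-specific primers, GAPDH used for quantitative standards. Representative of three independent experiments.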
On the technique in general: Quantitative PCR measures a nucleic acid by following its amplification.

The subject of data set [10] is Influenza A virus. Description: Inhibition of viral protein synthesis in Influenza A virus (A/WSN/33) infected in MDCK cells assessed as effect on HA protein level at 10 uM measured up to 9 hrs post infection by Western blot analysis. The conditions noted are these: A/WSN/1933(H1N1). The data set is classed as functional, organism-based. The procedure, abridged:
as §4

The subject of the next data set is Erythrocyte. Description: Induction of hemagglutination in guinea pig RBC at serial dilution from 50 uM after 1 hr by HAI assay. In kind it is cell-based, Cavia porcellus. The procedure, abridged: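 Virus titrated on 0.5% guinea pig RBCs to define 1 HA unit; 4 HA units used. Compound two-fold serially diluted from 50 µM and mixed with virus for 30 min at room temperature, or tested without virus for direct agglutination. 0.5% RBCs then added and agglutination scored after 1 h. DMSO/RBC-only and virus-only controls included.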

Another data set relates to Enterovirus. Description: Antiviral activity against Rhinovirus 71903 infected in human RD cells after 72 hrs by crystal violet-staining based assay. In kind it is functional, organism-based. The note with it: Enterovirus, 71903, RD. The method in brief: as §2
For data set [11], the system named is Influenza A virus. Description: Antiviral activity against Influenza A virus (A/WSN/33) infected in MDCK cells assessed as reduction in virus-induced cytopathic effect after 72 hrs by crystal violet-staining based assay. The data set is classed as functional, organism-based. The conditions noted are these: A/WSN/1933(H1N1). The procedure, abridged:
as §2

In data set [12] the test system is MDCK. Briefly: Cytotoxicity against MDCK cells at 10 uM after 12 to 36 hrs by microscopic analysis. In kind it is cell-based, Canis lupus familiaris. The conditions noted are these: dog. The method in brief:
as §1

Data set [13] deals with Influenza A virus. Briefly: Antiviral activity against Influenza A virus (A/WSN/33) infected in MDCK cells at 10 uM added at 3 hrs to 9 hrs post infection and measured after 9 hrs by plaque assay. The data set is classed as functional, organism-based. The note with it: A/WSN/1933(H1N1). The method in brief:
as §5

Data set [14] in a line: Selectivity ratio of CC50 for human RD cells to EC50 for Enterovirus A71 TW/2231/1998. The data set is classed as toxicity. The note with it: read-out: Ratio CC50/EC50. The procedure, abridged:
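RD cells (2 × 10^4/well, DMEM 10% FBS, 16–24 h) infected with enterovirus at nine-fold TCID50 with compound, 72 h, 37 °C, 5% CO2. Cells were fixed in 4% paraformaldehyde, stained with 0.1% crystal violet, and EC50 taken by Reed–Muench. CC50 came from 72 h exposure of uninfected RD cells, MTT 3 h, A570, Reed–Muench. SI = CC50/EC50; three independent experiments.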

We go through 1 compound from ChEMBL document CHEMBL4316597, “Design, Synthesis, and Biological Evaluation of Itaconic Acid Derivatives as Potential Anti-Influenza Agents” (J Med Chem, 2019).

Molecules are shown by their SMILES. Calls of active or inactive are those of the source. The rule behind the calls is not given here.

One may read the EC50 as the concentration at which the effect is half-maximal. The term CC50 denotes the concentration that lowers cell viability or growth by half. With `C=C(CC(=O)Nc1ccc(F)cc1F)C(=O)Nc1ccc(F)cc1F`, the selectivity ratio is 36 in [1] and 16 in data set [14]. Besides, the outcome with Influenza A virus [2] and in the data set on Influenza A virus [13] was Active. Besides, the EC50 is above 50 µM in the data set with enterovirus D68, 4.6 µM in the data set with Influenza A virus [6], above 50 µM with Enterovirus and 2.84 µM in the data set with Influenza A virus [11]. Also, the inhibition result in the data set on MDCK [3] was “Active”. The inhibition result in the data set with Influenza A virus [4], with Influenza A virus [7], in the data set on Influenza A virus [9] and with Influenza A virus [10] was “inactive” throughout. Also, the 50% cytotoxic concentration (CC50) at 72 h in data set [5] came to 74.6 µM. Besides, in the data set on Influenza A virus [8], the result was inactive. For the same compound, the Activity entry with Erythrocyte and with MDCK [12] was “Non-Toxic” throughout.
